Entries after “also recorded” stand apart in the source; their conditions may differ. *1 amine or outer side, *2 acyl side, *3 side chain or, on linkers, in order; H or OH if unused. Where a SMILES comes first, the peptide text is derived from it. Bridges are numbered along the chain shown (N, C = ends). Primed or numbered codes have the meaning given here. Where no end group is shown, it is not given here. The star is where a group is joined. Lys(Biotin) = O=C(CCCC[C@@H]1SC[C@@H]2NC(=O)N[C@@H]21)NCCCC[C@H](N[*:1])C(=O)[*:2]; PEG3′ = PEG3 spacer coupled to the N-terminus before Fmoc-Lys(Biotin); FITC = O=C1OC2(c3ccc(O)cc3Oc3cc(O)ccc32)c2ccc(NC(=S)*)cc21; mXylylene = c1cc(C[*:1])cc(C[*:2])c1
Columns and labels:
KLHL20 [1] = biological target: T1, KLHL20 (Homo sapiens, UniProt Q9Y2M5); assay type: binding; conditions: PC3 lysates, immobilized compound
T1 sequence (Q9Y2M5 1-609): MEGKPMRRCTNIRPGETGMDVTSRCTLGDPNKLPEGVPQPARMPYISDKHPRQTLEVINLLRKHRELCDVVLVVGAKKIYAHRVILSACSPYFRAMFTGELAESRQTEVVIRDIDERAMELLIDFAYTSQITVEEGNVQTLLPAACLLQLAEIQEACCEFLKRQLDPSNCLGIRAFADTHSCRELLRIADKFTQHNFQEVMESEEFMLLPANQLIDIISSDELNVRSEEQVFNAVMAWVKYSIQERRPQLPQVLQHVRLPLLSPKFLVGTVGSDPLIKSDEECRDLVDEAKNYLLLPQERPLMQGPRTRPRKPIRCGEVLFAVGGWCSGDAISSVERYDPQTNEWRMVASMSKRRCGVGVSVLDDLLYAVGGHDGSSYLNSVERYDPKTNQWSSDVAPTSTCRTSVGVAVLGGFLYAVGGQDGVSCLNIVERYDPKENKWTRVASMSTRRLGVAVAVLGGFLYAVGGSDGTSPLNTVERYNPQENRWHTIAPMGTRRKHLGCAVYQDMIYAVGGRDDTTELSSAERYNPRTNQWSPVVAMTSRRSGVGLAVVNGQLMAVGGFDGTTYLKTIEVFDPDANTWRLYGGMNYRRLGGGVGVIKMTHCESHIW
In short: (§1)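 Biotinylated test compound (430 nM) was captured on BSA-blocked NeutrAvidin magnetic beads for 1 h at 4°C. Beads were incubated with PC3 lysate diluted 1:7 to 1.6 mg/mL total protein in TBS, 1 mM DTT, 0.1% BSA and protease/phosphatase inhibitors for 1 h at 4°C. After three TBS/DTT/BSA washes, bound proteins were eluted in Laemmli buffer with 5% BME for Western blotting.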

BRD2, BRD3, and BRD4 = assay: Degradation of BET proteins BRD2, BRD3 and BRD4 in PC3 cells; assay type: cell-based, human; conditions: 5 μM, 4 h
In short: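 PC3 cells in DMEM with 10% FBS were plated in 24-well plates 24 h before dosing. They got fresh medium with 5 μM test compound or reference degraders, or DMSO as reference, for 4 h. Cells were washed in TBS/0.05% Tween 20 and lysed in Tris pH 7.5, NaCl, deoxycholate, glycerol, Triton X-100 and inhibitor buffer. BET proteins were read by Western blot.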

KLHL20^L592G = biological target: T2, KLHL20^L592G (Homo sapiens, UniProt Q9Y2M5, L592G); assay: FP binding to KLHL20 Kelch mutant L592G; conditions: FITC-labeled BTR2000
T2 sequence (Q9Y2M5 317-603 L592G): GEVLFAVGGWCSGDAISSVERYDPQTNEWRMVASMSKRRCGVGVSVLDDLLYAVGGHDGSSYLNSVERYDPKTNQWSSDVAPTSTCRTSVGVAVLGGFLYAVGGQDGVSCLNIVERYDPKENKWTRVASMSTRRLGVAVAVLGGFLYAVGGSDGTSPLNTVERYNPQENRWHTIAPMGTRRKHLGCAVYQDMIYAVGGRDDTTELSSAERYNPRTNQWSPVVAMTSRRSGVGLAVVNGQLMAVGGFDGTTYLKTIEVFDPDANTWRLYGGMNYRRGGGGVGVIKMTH
In short: (§2)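 His-tagged wild-type or quick-change point-mutant KLHL20 Kelch domain was expressed in E. coli Rosetta (DE3) (0.3 mM IPTG, 18°C overnight). It was Ni-NTA purified and dialysed into TBS pH 7.5 with 1 mM DTT. Protein at 0–15 μM was incubated with 20 nM FITC-labelled peptide for 30 min at 4°C in 1× TBS/1 mM DTT. FP was read at 485/528 nm; LAAAV peptide served as negative control.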

KLHL12 = biological target: T3, KLHL12 (Homo sapiens, UniProt Q53G59); assay type: binding; conditions: PC3 lysates, immobilized compound
T3 sequence (Q53G59 1-568): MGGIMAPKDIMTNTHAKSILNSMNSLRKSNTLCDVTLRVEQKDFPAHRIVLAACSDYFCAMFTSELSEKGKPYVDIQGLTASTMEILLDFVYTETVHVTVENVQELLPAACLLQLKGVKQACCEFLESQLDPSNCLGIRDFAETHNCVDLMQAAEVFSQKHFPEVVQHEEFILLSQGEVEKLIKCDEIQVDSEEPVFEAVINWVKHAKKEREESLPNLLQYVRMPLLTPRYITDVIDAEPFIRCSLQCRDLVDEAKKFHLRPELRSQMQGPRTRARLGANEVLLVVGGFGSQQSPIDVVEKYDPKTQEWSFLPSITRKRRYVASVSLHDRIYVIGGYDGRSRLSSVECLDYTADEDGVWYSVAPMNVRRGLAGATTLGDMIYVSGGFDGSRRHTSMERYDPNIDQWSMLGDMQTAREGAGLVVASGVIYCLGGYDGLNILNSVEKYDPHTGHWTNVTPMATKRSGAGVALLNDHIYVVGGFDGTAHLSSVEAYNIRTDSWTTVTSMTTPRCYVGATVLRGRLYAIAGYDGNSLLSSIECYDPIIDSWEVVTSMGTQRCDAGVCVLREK
In short: as §1

KLHL20^K498A = biological target: T4, KLHL20^K498A (Homo sapiens, UniProt Q9Y2M5, K498A); assay: FP binding to KLHL20 Kelch mutant K498A; conditions: FITC-labeled BTR2000
T4 sequence (Q9Y2M5 317-603 K498A): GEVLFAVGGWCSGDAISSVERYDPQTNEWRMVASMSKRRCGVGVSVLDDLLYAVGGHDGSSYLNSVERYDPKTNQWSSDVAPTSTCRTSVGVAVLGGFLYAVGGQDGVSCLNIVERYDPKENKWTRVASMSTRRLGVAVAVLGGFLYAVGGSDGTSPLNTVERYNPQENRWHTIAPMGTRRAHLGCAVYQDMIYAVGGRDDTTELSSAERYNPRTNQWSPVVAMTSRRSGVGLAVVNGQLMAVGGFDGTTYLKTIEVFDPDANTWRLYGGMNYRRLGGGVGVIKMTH
In short: as §2

KLHL20 [2] = biological target: T1, KLHL20; assay: MS-based proteomics of pull-down eluates from PC3 lysates; assay type: binding; conditions: N = 3, control called PGL control in Table S1
In short: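 NeutrAvidin Dynabeads were blocked with 0.1% BSA for 2 h at 4°C and loaded with 430 nM biotinylated compound for 1 h at 4°C. PC3 lysate (1:7 diluted, 1.6 mg/mL total protein, TBS/1 mM DTT/0.1% BSA/inhibitors) was bound for 1 h at 4°C. Beads were washed three times, eluted in Laemmli/5% BME and in-gel trypsin-digested. Eluates were analysed by LC-MS/MS with label-free quantification.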

KLHL20^H499G = biological target: T5, KLHL20^H499G (Homo sapiens, UniProt Q9Y2M5, H499G); assay: FP binding to KLHL20 Kelch mutant H499G; conditions: FITC-labeled BTR2000
T5 sequence (Q9Y2M5 317-603 H499G): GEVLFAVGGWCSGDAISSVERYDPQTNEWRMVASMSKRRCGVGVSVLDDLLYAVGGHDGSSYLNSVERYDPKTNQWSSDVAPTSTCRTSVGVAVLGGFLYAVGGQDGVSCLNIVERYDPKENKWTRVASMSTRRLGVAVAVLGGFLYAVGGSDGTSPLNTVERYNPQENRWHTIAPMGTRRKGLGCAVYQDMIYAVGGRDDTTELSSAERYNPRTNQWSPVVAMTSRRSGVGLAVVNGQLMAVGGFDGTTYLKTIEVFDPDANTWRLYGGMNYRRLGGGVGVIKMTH

hTERT-BJ1 cells = assay: Cytotoxicity in normal human cell line, CellTiter-Glo 2.0; assay type: cell-based; conditions: hTERT-BJ1, 24h, 72h and 96h
In short: (§3)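 Cells kept in DMEM with 10% FBS and seeded in 96-well plates at 50% confluency 24 h before treatment. Medium was then replaced with fresh medium holding the test compound at varying concentrations, or an equal volume of DMSO as negative control. Viable cell titre was read at the end of treatment by CellTiter-Glo 2.0 luminescence.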

MDA-MB-231 cells = assay: Cell proliferation, CellTiter-Glo 2.0, MDA-MB-231; assay type: cell-based, human; conditions: MDA-MB-231, 24h, 72h and 96h
In short: as §3

PC3 cells = assay: Cell proliferation, CellTiter-Glo 2.0, PC3; assay type: cell-based, human; conditions: PC3, 24, 72, and 96 h
In short: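 PC3 prostate cancer cells in DMEM with 10% FBS were seeded in 96-well plates at 50% confluency 24 h beforehand. They were switched to fresh medium with different concentrations of test compound or reference degraders (DMSO-volume negative control) for 24, 72 and 96 h. Cell titre was measured by CellTiter-Glo 2.0 luminescence; SD, N = 3.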

KLHL20 Kelch domain = biological target: T6, KLHL20 Kelch domain (human, UniProt Q9Y2M5 317-603); assay: fluorescence polarisation
T6 sequence (looked up): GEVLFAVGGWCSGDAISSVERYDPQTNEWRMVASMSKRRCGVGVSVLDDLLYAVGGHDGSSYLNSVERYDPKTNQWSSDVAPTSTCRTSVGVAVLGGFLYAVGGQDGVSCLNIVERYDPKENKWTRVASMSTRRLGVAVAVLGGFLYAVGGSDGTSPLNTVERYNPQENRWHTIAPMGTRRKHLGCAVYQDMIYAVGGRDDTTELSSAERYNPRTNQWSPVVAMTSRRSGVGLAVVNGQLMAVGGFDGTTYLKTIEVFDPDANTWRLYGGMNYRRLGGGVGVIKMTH

enrichment / binding of KLHL20 in pull-down (KLHL20 [1]) | Kd (KLHL20 Kelch domain) [nM] | Molecule | BET protein degradation (BRD2, BRD3, and BRD4) | further results
no binding to KLHL20 | – | CPGAC: cyclized double-mutant of BTR2000 used as pull-down control ({Lys(Biotin)-PEG3′}-CPGAC-NH2; linker 1-5 via mXylylene) | – | –
no binding to KLHL20 | – | cyclized CPDAC: BTR2000 with the leucine mutated; KLHL20-binding deficient cyclized peptide (CPDAC-NH2; linker 1-5 via mXylylene) | – | –
– | – | COc1cc(C(=O)NCCOCCOCCOCCNC(=O)C[C@@H]2N=C(c3ccc(Cl)cc3)c3c(sc(C)c3C)-n3c(C)nnc32)ccc1NC(=O)[C@@H]1N[C@@H](CC(C)(C)C)[C@](C#N)(c2ccc(Cl)cc2F)[C@H]1c1cccc(Cl)c1F [A1874] | not effective; also recorded: ineffective | –
no binding to KLHL20 | – | cyclized CPGLC: BTR2000 with the aspartic acid mutated; KLHL20-binding deficient cyclized peptide ({Lys(Biotin)-PEG3′}-CPGLC-NH2; linker 1-5 via mXylylene) | – | –
– | – | Cc1sc2c(c1C)C(c1ccc(Cl)cc1)=N[C@@H](CC(=O)NCCCCNC(=O)COc1cccc3c1C(=O)N(C1CCC(=O)NC1=O)C3=O)c1nnc(C)n1-2 (stereo partly shown) [dBET1] | showed efficacy | normal cell cytotoxicity (hTERT-BJ1 cells): some degree of cytotoxicity
– | – | Cc1ncsc1-c1ccc(CNC(=O)[C@@H]2C[C@@H](O)CN2C(=O)[C@@H](NC(=O)COCCOCCOCCNC(=O)C[C@@H]2N=C(c3ccc(Cl)cc3)c3c(sc(C)c3C)-n3c(C)nnc32)C(C)(C)C)cc1 [MZ1] | showed efficacy | cell growth inhibition (MDA-MB-231 cells): higher efficiency than BTR2004; cell growth inhibition (PC3 cells): higher efficiency than BTR2004; normal cell cytotoxicity (hTERT-BJ1 cells): some degree of cytotoxicity
– | ~600 | {FITC}-CPDLC-NH2 (linker 1-5 via mXylylene) [FITC-labeled BTR2000 (macrocycle CPDLC)] | – | –
– | > 5000 | {FITC}-LPDLV-NH2 [FITC-labeled linear LPDLV peptide] | – | –
– | ~600 | {FITC}-CPDLVC-NH2 (linker 1-6 via mXylylene) [FITC-labeled macrocycle CPDLVC] | – | –

Molecule | enrichment / binding of KLHL20 in pull-down (KLHL20 [1]) | Kd (KLHL20 Kelch domain) [nM] | BET protein degradation (BRD2, BRD3, and BRD4) | further results
CC(C)C[C@@H]1NC(=O)[C@H](CC(=O)O)NC(=O)[C@@H]2CCCN2C(=O)[C@@H](NC(=S)Nc2ccc3c(c2)C(=O)OC32c3ccc(O)cc3Oc3cc(O)ccc32)CSCc2cccc(c2)CSC[C@@H](C(N)=O)NC1=O [BTR2000] ({FITC}-CPDLC-NH2; linker 1-5 via mXylylene) | successfully enriched KLHL20 | – | – | binding to KLHL20^L592G relative to wild type (KLHL20^L592G): more prominent loss in binding; enrichment of KLHL12 in pull-down (KLHL12): not KLHL12; binding to KLHL20^K498A relative to wild type (KLHL20^K498A): important for BTR2000 binding; log2 fold change BTR2000/CPGAC of KLHL20 (KLHL20 [2]): 11; binding to KLHL20 H499 mutant relative to wild type (KLHL20^H499G): more prominent loss in binding

— publication PMC9732910 (Genes & Development, 2022)
